Source: ChEMBL document CHEMBL1131493, “Inhibitors of farnesyl protein transferase. 4-Amido, 4-carbamoyl, and 4-carboxamido derivatives of 1-(8-chloro-6,11-dihydro-5H-benzo[5,6]- cyclohepta[1,2-b]pyridin-11-yl)piperazine and 1-(3-bromo-8-chloro-6,11- dihydro-5H-benzo[5,6]cyclohepta[1,2-b]pyridin-11-yl)piperazine” (J Med Chem, 1998)

Key:
[1] = Oral bioavailability in mouse (nude) (dose of 25 mg/kg); assay type: ADME, organism-based; conditions: in vivo
How it was run: (§1)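 Serum pharmacokinetics in nude mice or cynomolgus monkeys after oral (po) or iv dosing. Compounds were given as hydrochloride salts in 20% HPβCD unless otherwise noted. Other formulations were the hydrochloride salt in saline, the micronized free base in 20% HPβCD or corn oil (po) with saline for iv, or the hydrochloride salt in 0.4% methyl cellulose (po).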

[2] = In vivo antitumor efficacy peroral dose of 25 mg/kg expressed as duration for which compound was present above IC50; assay type: ADME, organism-based; design: dose 25 mg/kg, route oral; conditions: po; how it was run: as §1
[3] = target: T1, Protein farnesyltransferase (Homo sapiens, UniProt P49354+P49356); assay: Inhibition of Farnesyltransferase from Ras-CVLS or Ras-CVLL in Cos-7 monkey kidney cells; assay type: cell-based, Chlorocebus aethiops
[4] = In vivo antitumor efficacy in nude mice 0-24 hr after peroral dose of 25 mg/kg expressed as Area under the curve; assay type: ADME, organism-based; design: time < 24 hr, dose 25 mg/kg, route oral; conditions: nude, mouse, po; how it was run: as §1
[5] = target: T1, Protein farnesyltransferase; assay: In vitro inhibition of farnesyltransferase farnesylation of the H-ras oncogene; assay type: protein-complex assay
[6] = In vivo antitumor efficacy in nude mice by injecting a dose of 25 mg/kg iv and serum half-life was determined; assay type: ADME, organism-based; design: dose 25 mg/kg, route intravenous; conditions: mouse; how it was run: as §1
[7] = In vivo antitumor efficacy in nude mice after peroral dose of 25 mg/kg expressed as Area under the curve; assay type: ADME, organism-based; design: dose 25 mg/kg, route oral; conditions: mouse, po; how it was run: as §1
[8] = target: geranylgeranyltransferase type-I (Rattus norvegicus, UniProt P53610+Q04631); assay: Inhibition of rat Geranylgeranyl transferase (GGPT); assay type: protein-complex assay
[9] = (§2) Maximal plasma concentration in nude mice after 25 mg/kg oral dose; assay type: ADME, organism-based; design: dose 25 mg/kg, route oral; conditions: mouse; how it was run: as §1
[10] = In vivo antitumor efficacy in nude mice by injecting a dose of 25 mg/kg, as HCl salt in saline solution, iv and the total drug exposure was determined. (0-24hr); assay type: ADME, organism-based; design: time < 24 hr, dose 25 mg/kg, route intravenous; conditions: mouse
[11] = as §2; assay type: ADME, organism-based; design: dose 25 mg/kg, route oral; conditions: mouse; remark: listed apart in the source
[12] = Oral bioavailability in mouse (nude) (dose 25 mg/kg i.v.); assay type: ADME, organism-based; conditions: in vivo
[13] = In vivo antitumor efficacy in nude mice by injecting a dose of 25 mg/kg, as HCl salt in saline solution, iv and the serum half-life was determined; assay type: ADME, organism-based; design: dose 25 mg/kg, route intravenous; conditions: mouse
[14] = In vivo antitumor efficacy in nude mice by injecting a dose of 25 mg/kg, as HCl salt in saline solution, perorally and the total drug exposure was determined (0-24hr); assay type: ADME, organism-based; design: time < 24 hr, dose 25 mg/kg, route oral; conditions: mouse, po
Mus musculus [15] = assay: In vivo antitumor efficacy in nude mice by injecting a dose of 25 mg/kg, as HCl salt in saline solution, perorally and the duration of action was reported; assay type: ADME, organism-based; design: dose 25 mg/kg, route oral; conditions: po
Mus musculus [16] = assay: In vivo antitumor efficacy after peroral dose of 25 mg/kg in mice expressed as duration for which compound was present above IC50; assay type: ADME, organism-based; design: dose 25 mg/kg, route oral; conditions: po; how it was run: as §1
[17] = In vivo antitumor efficacy in nude mice 0-24 hr after intravenous dose of 25 mg/kg expressed as Area under the curve; assay type: ADME, organism-based; design: time < 24 hr, dose 25 mg/kg, route intravenous; conditions: mouse; how it was run: as §1
[18] = Maximal plasma concentration in cynomolgus monkeys after 10 mg/kg oral dose; assay type: ADME, organism-based, Macaca fascicularis; design: dose 10 mg/kg, route oral; conditions: cynomolgus monkey, plasma; how it was run: as §1
Cynomolgus monkey = assay: In vivo antitumor efficacy after peroral dose of 10 mg/kg in cynomolgus monkeys expressed as duration for which compound was present above IC50; assay type: ADME, organism-based, Macaca fascicularis; design: dose 10 mg/kg, route oral; conditions: po; how it was run: as §1

Compound | IC50 [3] [nM] | IC50 [5] [nM] | IC50 [8] [nM] | other results
O=C(Cc1ccncc1)N1CCN(C2c3ccc(Cl)cc3CCc3cc(Br)cnc32)CC1 (configuration not stated) | 380 | 12 | > 39000 | bioavailability [1]: 20.8%; Time above IC50 [2]: 6 h; AUC at 24 h [4]: 1100 ng·h/mL; half-life [6]: 44.4 min; AUC [7]: 1100 ng·h/mL; Cmax [9]: 0.9 µM
O=C(Nc1ccccn1)N1CCN(C2c3ccc(Cl)cc3CCc3cccnc32)CC1 (configuration not stated) | 1300 | – | > 46000 | –
O=C(Oc1cccnc1)N1CCN([C@H]2c3ccc(Cl)cc3CCc3cccnc32)CC1 | 3900 | 820 | – | –
O=C(CC1CCNCC1)N1CCN(C2c3ccc(Cl)cc3CCc3cc(Br)cnc32)CC1 (configuration not stated) | 170 | 72 | > 38000 | AUC at 24 h [10]: 27200 ng·h/mL; Cmax [11]: 3 µM; bioavailability [12]: 65%; half-life [13]: 120 min; AUC at 24 h [14]: 17600 ng·h/mL; Time above IC50 (Mus musculus [15]): 24 h
CNC(=O)N1CCC(CC(=O)N2CCN(C3c4ccc(Cl)cc4CCc4cc(Br)cnc43)CC2)CC1 (configuration not stated) | 750 | 50 | > 35000 | AUC at 24 h [10]: 9900 ng·h/mL; Cmax [11]: 80 µM; bioavailability [12]: 100%; half-life [13]: 30 min; AUC at 24 h [14]: 33300 ng·h/mL; Time above IC50 (Mus musculus [15]): 4 h
CCCNC(=O)N1CCC(CC(=O)N2CCN(C3c4ccc(Cl)cc4CCc4cc(Br)cnc43)CC2)CC1 (configuration not stated) | 1500 | 100 | > 33000 | –
O=C(Nc1cccnc1)N1CCN(C2c3ccc(Cl)cc3CCc3cccnc32)CC1 (configuration not stated) | 4800 | – | > 46000 | –
CC(=O)N1CCC(CC(=O)N2CCN(C3c4ccc(Cl)cc4CCc4cc(Br)cnc43)CC2)CC1 (configuration not stated) | 590 | 102 | > 34000 | AUC at 24 h [10]: 9510 ng·h/mL; Cmax [11]: 3 µM; bioavailability [12]: 28.8%; half-life [13]: 22.2 min; AUC at 24 h [14]: 2740 ng·h/mL; Time above IC50 (Mus musculus [15]): 2 h
O=C(Nc1cc[n+]([O-])cc1)N1CCN(C2c3ccc(Cl)cc3CCc3cc(Br)cnc32)CC1 (configuration not stated) | 5800 | 210 | – | –
CCCC[C@H]1CN(C2c3ccc(Cl)cc3CCc3cc(Br)cnc32)CCN1C(=O)Cc1cc[n+]([O-])cc1 (some centres not stated) | 630 | 60 | > 34200 | Time above IC50 (Mus musculus [16]): 7 h; AUC at 24 h [10]: 91400 ng·h/mL; bioavailability [1]: 47%; AUC at 24 h [4]: 43200 ng·h/mL; half-life [6]: 120 min; Cmax [9]: 11.5 µM
CC(=O)N1CCC(C(=O)N2CCN([C@H]3c4ccc(Cl)cc4CCc4cccnc43)CC2)CC1 | 6500 | 1800 | – | –
CN1CCC(CC(=O)N2CCN(C3c4ccc(Cl)cc4CCc4c(Cl)ccnc43)CC2)CC1 (configuration not stated) | 5700 | 450 | – | –
O=C(/C=C/c1cccnc1)N1CCN(C2c3ccc(Cl)cc3CCc3cccnc32)CC1 (configuration not stated) | – | 2600 | > 50000 | –
O=C(CC1CCNCC1)N1CCN([C@@H]2c3ccc(Cl)cc3CCc3cc(Br)cnc32)CC1 | 560 | 87 | – | –
O=C(Cc1cc[n+]([O-])cc1)N1CCN(C2c3ccc(Cl)cc3C=Cc3cc(Br)cnc32)CC1 (configuration not stated) | 350 | – | – | AUC at 24 h [17]: 11700 ng·h/mL; Cmax [18]: 1.9 µM; Time above IC50 (Cynomolgus monkey): 31 h
O=C(Nc1ccncc1)N1CCN(C2c3ccc(Cl)cc3CCc3cccnc32)CC1 (configuration not stated) | – | – | > 40000 | –
COCC[C@H]1CN(C2c3ccc(Cl)cc3CCc3cc(Br)cnc32)CCN1C(=O)Cc1cc[n+]([O-])cc1 (some centres not stated) | < 250 | 34 | – | Time above IC50 (Mus musculus [16]): 7 h; AUC at 24 h [4]: 19900 ng·h/mL; Cmax [9]: 9 µM
CC(C)(C(=O)N1CCN(C2c3ccc(Cl)cc3CCc3cc(Br)cnc32)CC1)c1ccc[n+]([O-])c1 (configuration not stated) | 2200 | 380 | – | Time above IC50 (Mus musculus [16]): 4 h; bioavailability [1]: 47%; AUC at 24 h [17]: 25000 ng·h/mL; AUC at 24 h [4]: 11700 ng·h/mL; half-life [6]: 36 min; Cmax [9]: 11 µM
O=C(Nc1cccnc1)N1CCN(C2c3ccc(Cl)cc3CCc3cc(Br)cnc32)CC1 (configuration not stated) | 3700 | 210 | > 10000 | –
CN1CCCC(CC(=O)N2CCN(C3c4ccc(Cl)cc4CCc4cccnc43)CC2)C1 (configuration not stated) | 2400 | 1190 | – | –
